From PubChem BioAssay
MrgX1 antag: antagonists of human MrgX1 receptor, primary screen, HEK293 cells, Fluo-4 calcium flux; Mas-related G-protein coupled receptor member X1 (Homo sapiens), Q96LB2; BAM8-22 antagonism; active compounds read low; B-score at 10 µM; 310,000 compounds, 1.3% hits;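 active = calcium-response B-score plate-corrected more than 3 library SD below zero, starting fluorescence within 5 deviations, no agonist response on first addition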;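 note: peak minus trough fluorescence over baseline after final BAM8-22 challenge near maximal dose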
Target sequence (Q96LB2 whole entry, looked up): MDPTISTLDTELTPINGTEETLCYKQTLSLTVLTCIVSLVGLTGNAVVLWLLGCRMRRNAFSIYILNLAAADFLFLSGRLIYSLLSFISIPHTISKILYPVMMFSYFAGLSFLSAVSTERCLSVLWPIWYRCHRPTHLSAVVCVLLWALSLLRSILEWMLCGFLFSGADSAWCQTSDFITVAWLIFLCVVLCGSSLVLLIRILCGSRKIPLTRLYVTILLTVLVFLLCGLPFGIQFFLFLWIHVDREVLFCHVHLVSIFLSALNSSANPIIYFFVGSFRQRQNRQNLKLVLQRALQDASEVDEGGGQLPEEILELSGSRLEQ
RGS4 inh: RGS4 inhibitors, primary screen, cell-based, HEK293 M3R inducible RGS4, calcium flux; Regulator of G-protein signaling 4 (Homo sapiens), P49798; Fluo-4 calcium flux; active compounds read high; triggered by carbachol at its EC20; B-score at 10 µM; 310,000 compounds, 0.45% hits; AID 463165, 2010;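 active = B-score, a plate-corrected calcium signal, over three deviations above library mean, with baseline fluorescence within five deviations of library mean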;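 note: RGS4 expression induced by doxycycline in cells with stable M3 receptor; B-score is computed from the integrated fluorescence ratio over baseline after carbachol; higher B-score means a larger calcium signal and so more RGS4 inhibition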
Target sequence (P49798 whole entry, looked up): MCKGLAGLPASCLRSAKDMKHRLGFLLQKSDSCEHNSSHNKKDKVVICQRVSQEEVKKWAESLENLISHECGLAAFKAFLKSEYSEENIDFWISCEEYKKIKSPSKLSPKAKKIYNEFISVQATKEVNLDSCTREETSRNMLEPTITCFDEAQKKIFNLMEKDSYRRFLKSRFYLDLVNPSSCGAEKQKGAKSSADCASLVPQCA
MrgX1 ag: agonists of human MrgX1 receptor, primary screen, HEK293 cells, Fluo-4 calcium flux; Mas-related G-protein coupled receptor member X1 (Homo sapiens), Q96LB2; Fluo-4 calcium fluorescence, agonist mode; active compounds read high; B-score at 10 µM; 310,000 compounds, 0.44% hits; AID 588627, 2011;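 active = calcium response B-score plate-corrected fluorescence ratio at least 3 library SD, with starting fluorescence B-score inside 5 SD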
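times = overnight plating, then 30 min 37 °C plus 30 min room-temperature dye loading | assay system = stable human MrgX1 HEK293 cell line | input = fifteen thousand cells per well | signal = kinetic calcium dye fluorescence, Fluo-4 NW | dosing = compound delivered in addition one of three | read-out = B-scored fluorescence response ratio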
RGS4 pot: RGS4 potentiators or activators, primary screen, cell-based, HEK293 M3R inducible RGS4, calcium flux. carbachol calcium flux Fluo4; active compounds read low. B-score at 10 µM. 310,000 compounds, 0.92% hits. AID 463111, 2010;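 active = B-score of the integrated calcium signal more than 4 SD below the library mean, with starting fluorescence not abnormally high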;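 note: negative B-score means reduced calcium response which marks RGS4 activation or potentiation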
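Detection: kinetic calcium fluorescence imaging with Fluo4-AM dye, 2 µM / Material: HEK293 cells with stable M3R and inducible RGS4 / Schedule: recording 10 s baseline at 1 Hz, 100 s post-agonist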
MrgX1 allo act: positive allosteric modulators of MrgX1, primary screen, HEK293 cells, Fluo-4 calcium flux. Mas-related G-protein coupled receptor member X1 (Homo sapiens), Q96LB2. FDSS; active compounds read high. B-score at 10 µM. 310,000 compounds, 0.63% hits;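 active = plate-corrected calcium response at least 3 library SD above typical, normal starting fluorescence, not activating the receptor alone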;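 note: compound read alongside a low EC10 to EC30 dose of BAM8-22 agonist; peak minus trough fluorescence over baseline measured at the second addition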
RGS4 inh valid: enhanced carbachol calcium response, M3R/RGS4 cells, RGS4 inhibitor project, cell-based, validation screen, HEK293 M3R/RGS4, calcium flux. 1,700 compounds, 65% hits. shares compounds with RGS4 inh. AID 492999, 2010. carbachol calcium Fluo-4 fluorescence; carbachol added at its EC20; 0 = buffer wells, 100 = carbachol control. calcium response, % at 10 µM;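 active = duplicate-averaged calcium response above the buffer-only control mean plus 5 SD of those controls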;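 note: integrated fluorescence ratio F max minus min over baseline F0; higher response in RGS4-induced cells means RGS4 inhibition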
RGS4 uninduced: carbachol calcium response in non-induced M3R cells, confirmation, counter-screen for RGS4 inhibitor project, cell-based, HEK293 M3R; shares compounds with RGS4 inh; carbachol calcium Fluo-4; submaximal (EC20) carbachol stimulus; buffer wells 0%, carbachol control wells 100%; activity (percent), % at 10 µM; 1,900 compounds, 20% hits; AID 493000, 2010; call rule not given here;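 note: RGS4 induction absent so cells express M3R without RGS4; higher means more calcium signal and flags a non-specific hit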
RGS4 inh ctr2: second counter-screen for RGS4 inhibitors: non-induced cells without carbachol; 1,900 compounds, 22% hits; HEK293 M3R/RGS4 non-induced, Fluo-4 calcium, no carbachol; normalised: buffer wells 0%, carbachol wells 100%; calcium response (agonist-mode artifact), % at 10 µM; shares compounds with RGS4 inh;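 active = duplicate-averaged calcium rise in uninduced cells above buffer wells' mean plus 5 SD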
Starred values were filed as active, the others as inactive; i = inactive; . = not tested or not shown. A selection: hits, their analogues and other compounds. The true share with any hit is near 3.5%.

SMILES | MrgX1 antag | RGS4 inh | MrgX1 ag | RGS4 pot | MrgX1 allo act | RGS4 inh valid | RGS4 uninduced | RGS4 inh ctr2
Cc1cc2c(cc1S(=O)(=O)N(C)c1ccccc1)n(C)c(=O)n2C | i | i | i | i | i | . | . | .
COc1cc(/C=C2/C(=O)NN(c3cccc(C)c3)C2=O)ccc1OC(=O)c1ccco1 | i | 6.82* | i | i | i | 16.0%* | 31.0%* | i
O=c1[nH]c(/C=C/c2ccc(Br)cc2)nc2ccccc12 | i | i | i | i | i | . | . | .
COc1ccc(OC)c(NC(=O)c2cc(-c3cc(C)c(C)cc3O)n[nH]2)c1 | i | i | i | i | i | . | . | .
CC(=N\Nc1ccccc1)/C(=N/O)C(=O)Nc1ccccc1 | i | i | i | i | i | . | i | i
Cc1cc(N)n2nc(C)c(-c3ccc(Cl)cc3)c2n1 | i | 7.77* | i | i | i | 10.5%* | i | i
O=C(/C=C/c1c(F)cccc1Cl)NCCCN1CCOCC1 | i | i | i | i | i | . | . | .
CCOc1ccc(-c2c(C(=O)N/N=C/c3cccc(Br)c3)nnn2-c2nonc2N)cc1 | i | i | i | i | i | i | i | 8.0%*
O=c1c2ccccc2nc2c3ccccc3c(NCc3ccco3)nn12 | i | 4.88* | i | i | i | i | i | i
CC(=O)N1N=C(c2c(-c3ccccc3)c3cc(C)ccc3[nH]c2=O)CC1c1ccco1 (stereo unspecified) | i | i | i | i | i | . | i | i
O=C(COc1ccccc1)NC1CCN(Cc2ccccc2)CC1 | i | i | i | i | i | . | . | .
CCCCCCCCNC(=O)c1cccnc1SCC(=O)Nc1ccccc1OC | i | i | i | i | i | . | . | .
Oc1ccc(C2Nc3cccc4cccc(c34)N2)c(O)c1 | i | 7.71* | i | i | i | 9.5%* | i | i
Nc1nn2cc(-c3ccc(Br)cc3)nc2c2ccccc12 | i | 6.95* | i | i | i | 10.0%* | i | i
C/C(N)=C(/C#N)C(=O)COC(=O)c1cc2c(s1)CCCC2 | i | i | i | i | i | . | . | .
Oc1c(Br)cc(Cl)cc1C=Nc1ccc(N2CCOCC2)cc1 | i | i | i | i | i | . | i | 26.0%*
CC(=O)N1N=C(c2c(-c3ccccc3)c3cc(Br)ccc3[nH]c2=O)CC1c1ccco1 (stereo unspecified) | i | 7.49* | i | i | i | 20.5%* | i | i
C=CCNC(=S)/N=c1/ccccn1CCC | i | i | i | i | i | . | . | .
CC(C)OCCCN(C)C1CCN(S(=O)(=O)c2csc(C(N)=O)c2)CC1 | i | i | i | i | i | . | . | .
O=c1c2ccccc2nc2c3ccccc3c(NCc3ccccn3)nn12 | i | 13.6* | i | i | i | 11.5%* | i | i
CC1CC(C)CN(C(=O)C(Cc2ccccc2)NC(=O)c2ccccc2)C1 (stereo unspecified) | i | i | i | i | i | . | . | .
Cc1ccccc1OCC(=O)N/N=C1\CC(=O)CC(C)(C)C1 | i | i | i | i | i | . | . | .
O=C(O)c1ccccc1Nc1cc(Cl)c2nonc2c1[N+](=O)[O-] | i | i | i | i | i | . | . | .
O=C(N/N=C/c1ccc(-c2ccc([N+](=O)[O-])cc2)o1)[C@H]1C[C@@H]1c1ccccc1 | i | i | i | i | i | i | i | 39.0%*
Cc1ncc(CO)c(/C=N/NC(=O)c2ccc(O)cc2)c1O | i | i | i | i | i | . | i | 8.0%*
SMILES | MrgX1 antag | RGS4 inh | MrgX1 ag | RGS4 pot | MrgX1 allo act | RGS4 inh valid | RGS4 uninduced | RGS4 inh ctr2
CCOc1cccc(-c2c(C(=O)N/N=C/c3cccnc3)nnn2-c2nonc2N)c1 | i | i | i | i | i | i | i | i
Cc1ccc(C(=O)C2C(c3ccc(-c4ccccc4[N+](=O)[O-])o3)NC(=O)NC2(O)C(F)(F)F)cc1 (stereo unspecified) | i | i | i | i | i | . | i | i
CC(=O)Nc1ccc(NC(=O)C(C)OC(=O)/C(C#N)=C/c2ccc(N(C)C)cc2)cc1 (stereo unspecified) | i | i | i | i | i | . | . | .
O=C(CCc1nc(-c2ccccc2)c(-c2ccccc2)o1)OCc1ccc(Cl)cc1 | i | i | i | i | i | . | . | .
COc1cccc(OC)c1C(=O)Nc1nc(-c2ccccc2)cs1 | i | i | i | i | i | i | i | i
CCc1cc(-c2n[nH]c(C)c2-c2nc(C)cs2)c(O)cc1OC | i | 5.32* | i | i | i | 9.5%* | i | i
COc1ccccc1C1c2ccc3ccccc3c2Oc2ncn(CCCO)c(=N)c21 (stereo unspecified) | i | i | i | i | i | . | . | .
O=C(N/N=C/c1ccc(-c2cccc([N+](=O)[O-])c2)o1)[C@H]1C[C@@H]1c1ccccc1 | i | 5.66* | i | i | i | i | i | i
Cc1ccc(Nc2nc(N)nc(CN3CCN(Cc4ccc5c(c4)OCO5)CC3)n2)cc1Cl | i | 6.22* | i | i | i | i | i | i
